Laboratory results as given in ChEMBL document CHEMBL5252546, “Salutaxel, a Conjugate of Docetaxel and a Muramyl Dipeptide (MDP) Analogue, Acts as Multifunctional Prodrug That Inhibits Tumor Growth and Metastasis” (J Med Chem, 2018).
Activity calls are given as the source filed them. The rule behind the calls is not given here.

How the values were obtained:
4T1 [1] = assay: Antitumor activity against mouse 4T1 cells implanted in BALB/c mouse assessed as decrease in tumor MMP2 expression level at 5.7 mg/kg,iv administrated once per week for 4 weeks by western blot assay; type: functional, organism-based
Summary of the method: (§1)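 4T1 cells injected into mammary fat pads of BALB/c mice. Saline vehicle or test article given iv once weekly for 4 weeks. Spleen, lung and tumor lysates immunoblotted for MMP2/MMP9 with β-actin as loading control. Bands averaged over five mice per group, representative of two independent experiments.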

[2] = Tmax in mouse tumor implanted with mouse 4T1 cells at 5.7 mg/kg,iv measured upto 72 hrs; type: ADME, organism-based, Neoplasm
in vivo = settings: mouse, plasma, iv, 5.7 mg/kg
4T1 [3] = assay: Antitumor activity against mouse 4T1 cells implanted in BALB/c mouse assessed as decrease in lung MMP2 expression level at 5.7 mg/kg,iv administrated once per week for 4 weeks in presence of MDA-205 by western blot assay; type: functional, organism-based; summary of the method: as §1
[4] = Toxicity in BALB/c mouse injected with mouse 4T1 cells assessed as body weight loss at 5.7 mg/kg,iv in presence of compound 5b administrated once per week for 4 weeks; type: organism-based; settings: in vivo, 672 h
4T1 [5] = assay: Antitumor activity against mouse 4T1 cells implanted in BALB/c mouse assessed as decrease in serum IL-6 level at 5.7 mg/kg,iv administrated once per week for 4 weeks by ELISA; type: functional, organism-based
4T1 [6] = assay: Antitumor activity against mouse 4T1 cells implanted in BALB/c mouse assessed as decrease in spleen MMP2 expression level at 5.7 mg/kg,iv administrated once per week for 4 weeks in presence of MDA-205 by western blot assay; type: functional, organism-based; summary of the method: as §1
[7] = Prodrug conversion in mouse tumor implanted with mouse 4T1 cells assessed as AUC (0-t) of docetaxel at 4 mg/kg,iv measured upto 72 hrs; type: ADME, organism-based, Neoplasm; parameters: time < 72 hrs, dose 4 mg/kg, route iv; settings: in vivo
[8] = AUC (0-infinity) in male rat at 4 mg/kg,iv measured upto 24 hrs; type: ADME, organism-based; parameters: time < 24 hrs, dose 4 mg/kg, route iv; settings: in vivo
Summary of the method: (§2)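 Single iv dose: rats 2, 4 or 8 mg/kg by intravenous injection; Beagle dogs 1, 2 or 4 mg/kg by intravenous infusion. Plasma concentration–time data were analysed by sex and pooled. Reported parameters: Cmax, Tmax, AUC0−t, AUC0−∞, MRT0−∞, t1/2, CL, Vss, given as mean ± SD.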

[9] = Tmax in female Beagle dog at 1 mg/kg,iv measured upto 24 hrs; type: ADME, organism-based, Canis lupus familiaris; settings: in vivo
Cytochrome P450 3A4 = Cytochrome P450 3A4 (Homo sapiens, UniProt P08684); assay: Inhibition of CYP3A4 in human liver microsomes using probe substrate at 0.1 to 100 uM in presence of NADPH; type: ADME, Microsome; settings: dose 0.1-100 µM
NCI-H460 = assay: Antiproliferative activity against human NCI-H460 cells assessed inhibition of cell growth incubated for 72 hrs by SRB assay; type: functional, cell-based; settings: NCI-H460, 72 h
[10] = Half life in rat at 4 mg/kg,iv measured upto 24 hrs; type: ADME, organism-based; settings: in vivo
[11] = Drug metabolism in rat feces assessed as metabolite MDA-205 formation at 4 mg/kg,iv measured after 24 hrs; type: ADME, organism-based; settings: in vivo
[12] = Clearance in male Beagle dog at 4 mg/kg,iv measured upto 24 hrs; type: ADME, organism-based, Canis lupus familiaris; settings: in vivo
Summary of the method: (§3)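 Beagle dogs were given a single iv infusion at 1, 2 or 4 mg/kg. Plasma parent drug and released docetaxel were followed over time. Cmax, Tmax, AUC, MRT, t1/2, CL and Vss were reported by sex and for all dogs combined.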

[13] = Toxicity in Beagle dog assessed as facial swelling at 3 to 18 mg/kg,iv measured upto 24 hrs; type: organism-based, Canis lupus familiaris; settings: in vivo, dose 3-18 mg/kg
[14] = Toxicity in Beagle dog assessed as effect on electrocardiogram index at 1 to 4 mg/kg,iv; type: organism-based, Canis lupus familiaris; settings: in vivo, dose 1-4 mg/kg
[15] = Toxicity in male Sprague-Dawley rat assessed as maximal non-toxic dose at iv administration; type: organism-based; settings: in vivo, read-out: MNTD
[16] = Stability in dog plasma assessed as compound remaining at 1 uM incubated for 6 hrs; type: ADME, cell-free, Canis lupus familiaris
[17] = MRT (0 to infinity) in Beagle dog at 1 mg/kg,iv measured upto 24 hrs; type: ADME, organism-based, Canis lupus familiaris; settings: in vivo
[18] = Half life in female rat at 2 mg/kg,iv measured upto 24 hrs; type: ADME, organism-based; settings: in vivo
[19] = AUC (0-infinity) in female rat at 2 mg/kg,iv measured upto 24 hrs; type: ADME, organism-based; parameters: time < 24 hrs, dose 2 mg/kg, route iv; settings: in vivo; summary of the method: as §2
[20] = AUC (0-t) in male rat at 8 mg/kg,iv measured upto 24 hrs; type: ADME, organism-based; parameters: time < 24 hrs, dose 8 mg/kg, route iv; settings: in vivo; summary of the method: as §2
[21] = Prodrug conversion in mouse plasma implanted with mouse 4T1 cells assessed as half life of docetaxel at 4 mg/kg,iv measured upto 72 hrs; type: ADME, organism-based; settings: in vivo
[22] = Volume of distribution at steady state in male rat at 4 mg/kg,iv measured upto 24 hrs; type: ADME, organism-based; settings: in vivo, read-out: Vdss
4T1 [23] = assay: Synergistic antitumor activity against mouse 4T1 cells xenografted with BALB/c mouse assessed as decrease in tumor weight at 10 mg/kg,iv administrated in combination with doxorubicin once per week for 4 weeks; type: functional, organism-based
[24] = Half life in male Beagle dog at 1 mg/kg,iv measured upto 24 hrs; type: ADME, organism-based, Canis lupus familiaris; settings: in vivo
[25] = Plasma protein binding in rat plasma incubated for 4 hrs; type: ADME, cell-free; settings: read-out: PPB (converted)
[26] = Drug concentration in plasma of Beagle dog assessed as docetaxel concentration at 1 to 4 mg/kg,iv measured upto 24 hrs; type: ADME, organism-based, Canis lupus familiaris; settings: in vivo, dose 1-4 mg/kg; summary of the method: as §3
[27] = Drug metabolism in rat feces assessed as metabolite docetaxel formation at 4 mg/kg,iv measured after 24 hrs; type: ADME, organism-based; settings: in vivo
[28] = Drug concentration in rat plasma at 4 mg/kg,iv measured after 24 hrs; type: ADME, organism-based; settings: in vivo
Summary of the method: (§4)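 Rats received 4 mg/kg iv. Parent drug and released docetaxel were assayed in tissues and plasma from the first sampling at 0.25 h to 24 h. The lower limit of quantitation was 200 ng/g.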

[29] = Cmax in male rat at 8 mg/kg,iv measured upto 24 hrs; type: ADME, organism-based; parameters: time < 24 hrs, dose 8 mg/kg, route iv; settings: in vivo
Summary of the method: (§5)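 Rats were given a single iv injection at 2, 4 or 8 mg/kg. Plasma parent drug and released docetaxel were followed over time. Cmax, Tmax, AUC, MRT, t1/2, CL and Vss were reported for males, females and all animals combined.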

[30] = AUC (0-infinity) in male rat at 2 mg/kg,iv measured upto 24 hrs; type: ADME, organism-based; parameters: dose 2 mg/kg, time < 24 hrs, route iv; settings: in vivo; summary of the method: as §2
[31] = Tmax in Beagle dog at 1 mg/kg,iv measured upto 24 hrs; type: ADME, organism-based, Canis lupus familiaris; settings: in vivo
[32] = Tmax in male rat at 8 mg/kg,iv measured upto 24 hrs; type: ADME, organism-based; settings: in vivo
[33] = Drug metabolism in dog hepatocytes assessed as MDA-205 metabolite formation at 20 uM incubated for 180 mins; type: ADME, cell-based, Canis lupus familiaris, Hepatocyte; settings: 3 h
[34] = Clearance in female rat at 2 mg/kg,iv measured upto 24 hrs; type: ADME, organism-based; settings: in vivo; summary of the method: as §5
[35] = Drug distribution in rat spleen at 4 mg/kg,iv measured by 0.25 hrs; type: ADME, organism-based; settings: in vivo; summary of the method: as §4
[36] = AUC (0-t) in female Beagle dog at 1 mg/kg,iv measured upto 24 hrs; type: ADME, organism-based, Canis lupus familiaris; parameters: dose 1 mg/kg, time < 24 hrs, route iv; settings: in vivo; summary of the method: as §2

Sequence of Cytochrome P450 3A4 (P08684 whole entry): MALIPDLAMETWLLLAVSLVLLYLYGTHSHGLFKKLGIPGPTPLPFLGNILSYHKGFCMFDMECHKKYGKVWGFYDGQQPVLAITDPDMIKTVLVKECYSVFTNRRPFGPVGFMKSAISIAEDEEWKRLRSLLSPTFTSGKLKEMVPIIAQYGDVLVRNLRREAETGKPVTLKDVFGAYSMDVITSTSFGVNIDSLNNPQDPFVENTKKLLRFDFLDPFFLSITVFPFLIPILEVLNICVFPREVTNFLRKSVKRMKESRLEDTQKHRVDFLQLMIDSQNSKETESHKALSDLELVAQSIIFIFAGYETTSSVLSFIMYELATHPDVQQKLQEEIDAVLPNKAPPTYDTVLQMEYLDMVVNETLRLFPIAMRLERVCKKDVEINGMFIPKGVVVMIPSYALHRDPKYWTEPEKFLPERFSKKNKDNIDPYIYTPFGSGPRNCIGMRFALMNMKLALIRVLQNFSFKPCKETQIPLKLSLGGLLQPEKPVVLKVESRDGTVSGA

In the case of `CC(=O)O[C@@]12CO[C@@H]1C[C@H](O)[C@@]1(C)C(=O)[C@H](O)C3=C(C)[C@@H](OC(=O)[C@H](O)[C@@H](NC(=O)OC(C)(C)C)c4ccccc4)C[C@@](O)([C@@H](OC(=O)c4ccccc4)[C@H]21)C3(C)C` [DOCETAXEL ANHYDROUS], the Activity (4T1 [1]) is reported as “inactive”, the Tmax [2] is reported as 30 min and the AUC(0-t) at 72 h (in vivo) is reported as 2.24 µM·h. For the same molecule, the Activity (4T1 [3]) was “inactive”, the Activity [4] was “Non-Toxic” and the Activity (4T1 [5]) was “Active”. The Activity (4T1 [6]) was “inactive”.
Work on `CC(=O)O[C@@]12CO[C@@H]1C[C@H](O)[C@@]1(C)C(=O)[C@H](O)C3=C(C)[C@@H](OC(=O)[C@H](OC(=O)CCC(=O)NCCCC[C@H](NC(=O)CC[C@@H](NC(=O)[C@H](C)NC(=O)/C=C/c4ccc(F)cc4Cl)C(N)=O)C(=O)O)[C@@H](NC(=O)OC(C)(C)C)c4ccccc4)C[C@@](O)([C@@H](OC(=O)c4ccccc4)[C@H]21)C3(C)C` yielded an AUCt [7] of 81 µM·h, an AUC(0-inf) [8] of 20800 ng·h/mL and a Tmax [9] of 30 min. The “inhibition (INH)” value (Cytochrome P450 3A4) was “Not Active”, the IC50 (NCI-H460) was 16.3 nM and the half-life [10] was 10.6 min. The Drug metabolism [11] was “Metabolite_Detected”, the clearance [12] was 4.56 mL/min/kg and the Activity [13] was “Toxic”. The Activity [14] was “Non-Toxic”, the NOAEL [15] was 4 mg/kg and the Stability [16] was “Stable”. For the same molecule, the MRT inf [17] was 15.2 min, the half-life [18] was 6.6 min and the AUC(0-inf) [19] was 4330 ng·h/mL. The AUC(0-t) at 24 h [20] was 52300 ng·h/mL, the t1/2 [21] was 178 min and the Vd [22] was 0.073 L/kg. For the same molecule, the Activity (4T1 [23]) was “Active”, the half-life [24] was 13.6 min and the fraction unbound at 4 h [25] was 0.007. The Drug uptake [26] was 0.23%, the Drug metabolism [27] was “Metabolite_Detected” and the Drug uptake [28] was 1%. For the same molecule, the Cmax [29] was 61.9 µg/mL, the AUC(0-inf) [30] was 6120 ng·h/mL and the Tmax [31] was 30 min. The Tmax [32] was 4.98 min, the Drug metabolism [33] was “Metabolite_Detected” and the clearance [34] was 7.73 mL/min/kg. The Drug uptake [35] was “Active” and the AUC(0-t) at 24 h [36] was 1590 ng·h/mL.
